What was measured:
[1] = biological target: Cytochrome P450 3A4 (Homo sapiens, UniProt P08684); assay: Time-dependent inhibition of human CYP3A4 using testosterone as substrate; type: ADME
[2] = AUC in CD(SD) rat at 3 mg/kg, po; type: ADME, organism-based; settings: in vivo
[3] = biological target: Cytochrome P450 2D6 (Homo sapiens, UniProt P10635); assay: Time-dependent inhibition of human CYP2D6; type: ADME
[4] = biological target: T1, Peroxisome proliferator-activated receptor gamma (Homo sapiens, UniProt P37231); assay: Inhibition of GAL4-fused human PPARgamma transcriptional activity expressed in CHOK1 cells after 2 days by luciferase reporter gene assay; type: cell-based
T1 sequence (P37231 whole entry): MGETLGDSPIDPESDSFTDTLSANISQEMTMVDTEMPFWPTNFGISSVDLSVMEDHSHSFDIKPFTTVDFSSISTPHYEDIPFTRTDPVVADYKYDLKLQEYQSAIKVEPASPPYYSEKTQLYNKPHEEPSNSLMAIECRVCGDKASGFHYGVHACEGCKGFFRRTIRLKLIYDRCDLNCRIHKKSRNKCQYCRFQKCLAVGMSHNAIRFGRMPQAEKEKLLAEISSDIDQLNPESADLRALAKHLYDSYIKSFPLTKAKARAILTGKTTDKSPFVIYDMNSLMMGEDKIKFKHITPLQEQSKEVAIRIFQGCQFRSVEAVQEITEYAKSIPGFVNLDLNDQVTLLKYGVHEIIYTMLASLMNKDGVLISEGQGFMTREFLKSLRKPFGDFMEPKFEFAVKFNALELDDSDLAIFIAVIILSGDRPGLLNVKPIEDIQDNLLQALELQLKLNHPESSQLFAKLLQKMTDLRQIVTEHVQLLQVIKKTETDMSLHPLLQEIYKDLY

[5] = biological target: Cytochrome P450 2C19 (Homo sapiens, UniProt P33261); assay: Time-dependent inhibition of human CYP2C19; type: ADME
[6] = biological target: T2, Cytochrome P450 1A2 (Homo sapiens, UniProt P05177); assay: Time-dependent inhibition of human CYP1A2; type: ADME
T2 sequence (P05177 whole entry): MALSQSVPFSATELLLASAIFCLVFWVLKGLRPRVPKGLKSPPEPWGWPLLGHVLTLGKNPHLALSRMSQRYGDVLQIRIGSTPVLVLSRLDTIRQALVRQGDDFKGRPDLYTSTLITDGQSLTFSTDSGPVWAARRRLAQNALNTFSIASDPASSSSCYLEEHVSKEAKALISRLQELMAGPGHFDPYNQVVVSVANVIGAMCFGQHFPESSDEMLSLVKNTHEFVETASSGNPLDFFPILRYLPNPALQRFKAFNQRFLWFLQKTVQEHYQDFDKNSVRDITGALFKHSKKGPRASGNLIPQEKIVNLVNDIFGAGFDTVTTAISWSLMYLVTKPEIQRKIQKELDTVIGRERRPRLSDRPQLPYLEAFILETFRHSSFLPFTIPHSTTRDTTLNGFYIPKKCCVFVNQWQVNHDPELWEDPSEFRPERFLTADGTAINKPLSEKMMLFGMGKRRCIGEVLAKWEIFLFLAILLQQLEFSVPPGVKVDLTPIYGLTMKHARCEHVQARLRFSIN

[7] = biological target: T3, Retinoid X receptor (Homo sapiens, UniProt P28702+P48443+P19793); assay: Inhibition of GAL4-fused human RXR transcriptional activity expressed in CHOK1 cells after 2 days by luciferase reporter gene assay; type: cell-based
T3 sequence (P28702 whole entry): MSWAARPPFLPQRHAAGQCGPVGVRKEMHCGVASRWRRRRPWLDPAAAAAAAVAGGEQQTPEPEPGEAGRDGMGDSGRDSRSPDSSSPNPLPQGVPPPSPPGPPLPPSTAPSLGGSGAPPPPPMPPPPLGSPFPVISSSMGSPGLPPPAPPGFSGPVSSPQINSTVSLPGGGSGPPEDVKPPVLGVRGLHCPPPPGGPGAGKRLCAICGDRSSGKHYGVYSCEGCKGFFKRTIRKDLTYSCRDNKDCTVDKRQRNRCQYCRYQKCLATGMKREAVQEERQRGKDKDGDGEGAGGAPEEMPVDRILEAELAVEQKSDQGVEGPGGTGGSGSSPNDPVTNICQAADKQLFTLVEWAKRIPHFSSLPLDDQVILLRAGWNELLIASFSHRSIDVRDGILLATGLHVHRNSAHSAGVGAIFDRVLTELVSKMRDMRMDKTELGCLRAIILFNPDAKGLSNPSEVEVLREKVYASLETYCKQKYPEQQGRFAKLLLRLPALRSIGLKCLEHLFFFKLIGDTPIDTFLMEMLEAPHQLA
T3 sequence (P48443 whole entry): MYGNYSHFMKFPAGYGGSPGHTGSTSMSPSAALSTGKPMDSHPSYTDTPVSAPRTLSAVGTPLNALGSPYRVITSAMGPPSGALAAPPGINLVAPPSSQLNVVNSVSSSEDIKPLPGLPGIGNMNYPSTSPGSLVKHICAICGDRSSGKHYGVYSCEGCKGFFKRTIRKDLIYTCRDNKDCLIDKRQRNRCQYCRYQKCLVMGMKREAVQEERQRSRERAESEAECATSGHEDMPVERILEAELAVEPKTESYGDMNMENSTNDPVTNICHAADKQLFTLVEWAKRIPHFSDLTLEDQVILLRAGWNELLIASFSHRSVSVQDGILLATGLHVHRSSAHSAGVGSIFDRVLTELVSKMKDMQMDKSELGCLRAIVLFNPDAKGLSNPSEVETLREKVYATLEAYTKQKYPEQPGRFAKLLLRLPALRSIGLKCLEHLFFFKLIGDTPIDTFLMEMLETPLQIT
T3 sequence (P19793 whole entry): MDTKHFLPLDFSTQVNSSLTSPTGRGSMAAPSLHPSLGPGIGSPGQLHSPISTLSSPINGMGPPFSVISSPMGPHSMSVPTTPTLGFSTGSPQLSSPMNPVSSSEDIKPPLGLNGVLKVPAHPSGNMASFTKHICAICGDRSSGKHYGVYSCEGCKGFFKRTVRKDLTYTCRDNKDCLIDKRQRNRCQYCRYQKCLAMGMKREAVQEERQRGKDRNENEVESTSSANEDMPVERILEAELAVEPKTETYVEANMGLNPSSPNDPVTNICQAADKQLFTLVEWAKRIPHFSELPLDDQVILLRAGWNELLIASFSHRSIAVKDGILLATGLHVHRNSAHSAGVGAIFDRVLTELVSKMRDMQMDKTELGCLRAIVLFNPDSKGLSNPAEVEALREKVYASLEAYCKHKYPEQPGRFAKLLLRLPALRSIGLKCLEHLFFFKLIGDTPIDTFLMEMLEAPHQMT

[8] = Stability in human liver microsomes assessed as compound remaining after 60 mins; type: ADME, Microsome; settings: read-out: Stability
Method in brief: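 Human liver microsomes incubated with compound for 60 minutes; value reported as % of compound remaining.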

[9] = MRT in CD(SD) rat at 3 mg/kg, po; type: ADME, organism-based; settings: in vivo
[10] = Lipophilicity, log D of the compound; type: physicochemical; settings: octanol/water

Cytochrome P450 2C19, sequence (P33261 whole entry): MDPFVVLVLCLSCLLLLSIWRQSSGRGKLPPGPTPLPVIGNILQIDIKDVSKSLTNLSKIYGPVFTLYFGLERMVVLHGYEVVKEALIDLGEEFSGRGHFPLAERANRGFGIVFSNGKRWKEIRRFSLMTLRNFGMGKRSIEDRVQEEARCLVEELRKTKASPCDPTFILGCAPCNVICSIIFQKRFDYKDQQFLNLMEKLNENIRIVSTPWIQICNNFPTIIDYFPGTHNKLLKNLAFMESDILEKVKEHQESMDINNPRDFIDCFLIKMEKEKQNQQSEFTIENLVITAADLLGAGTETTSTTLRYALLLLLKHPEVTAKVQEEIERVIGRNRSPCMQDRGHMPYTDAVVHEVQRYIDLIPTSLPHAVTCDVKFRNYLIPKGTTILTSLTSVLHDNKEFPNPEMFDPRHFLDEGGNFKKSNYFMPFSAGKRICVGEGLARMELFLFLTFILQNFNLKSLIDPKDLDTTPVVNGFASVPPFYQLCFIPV
Cytochrome P450 2D6, sequence (P10635 whole entry, the tested form may be a part): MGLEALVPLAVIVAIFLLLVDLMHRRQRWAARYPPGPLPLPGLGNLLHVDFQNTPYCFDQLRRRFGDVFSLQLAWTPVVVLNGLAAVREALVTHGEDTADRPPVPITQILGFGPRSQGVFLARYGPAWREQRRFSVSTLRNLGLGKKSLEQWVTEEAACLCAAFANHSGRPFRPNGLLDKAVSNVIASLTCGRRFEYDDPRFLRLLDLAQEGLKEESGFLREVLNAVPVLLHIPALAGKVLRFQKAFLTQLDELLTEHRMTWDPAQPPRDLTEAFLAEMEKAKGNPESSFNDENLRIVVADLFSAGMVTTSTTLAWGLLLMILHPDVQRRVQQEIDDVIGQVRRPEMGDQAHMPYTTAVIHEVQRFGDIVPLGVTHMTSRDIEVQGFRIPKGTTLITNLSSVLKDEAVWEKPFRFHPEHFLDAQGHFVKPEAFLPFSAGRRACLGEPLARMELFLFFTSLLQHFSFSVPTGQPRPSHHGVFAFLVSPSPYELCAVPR
Cytochrome P450 3A4, sequence (P08684 whole entry): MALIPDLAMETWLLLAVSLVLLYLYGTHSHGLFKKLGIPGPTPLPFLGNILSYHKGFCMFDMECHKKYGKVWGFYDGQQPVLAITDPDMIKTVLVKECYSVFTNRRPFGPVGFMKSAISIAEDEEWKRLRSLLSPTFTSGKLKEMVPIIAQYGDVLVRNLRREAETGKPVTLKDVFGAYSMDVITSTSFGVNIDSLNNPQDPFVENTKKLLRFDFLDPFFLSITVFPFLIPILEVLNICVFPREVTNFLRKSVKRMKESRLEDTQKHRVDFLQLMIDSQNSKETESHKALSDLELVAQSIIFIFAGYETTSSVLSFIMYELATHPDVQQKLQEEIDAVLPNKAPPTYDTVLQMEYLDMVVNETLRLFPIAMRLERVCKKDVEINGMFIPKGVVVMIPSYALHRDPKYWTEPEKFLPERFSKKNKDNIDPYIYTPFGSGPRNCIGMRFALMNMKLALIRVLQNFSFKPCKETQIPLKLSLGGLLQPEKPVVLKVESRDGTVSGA

Molecule `CC(C)(C)Cc1cc(-c2onc([C@@H](CCC(=O)[O-])CC(=O)Nc3ccc(Cl)cc3Cl)c2C2CC2)no1.[Na+]` has an IC50 [1] of over 50 µM, an AUC [2] of 15 µM·h and an IC50 [3] of over 50 µM. The EC50 [4] was over 20 µM, the IC50 [5] was over 50 µM and the IC50 [6] was over 50 µM. It also gave an EC50 [7] of over 20 µM, a remaining at 1 h [8] of 96% and an MRT [9] of 4.9 h. For the same molecule, the logD [10] was 4.2.
